Screening data: PubChem BioAssay, Johns Hopkins Ion Channel Center
Rows were chosen to be rich in hits. Some 3.5% of all compounds tested hit in one or more screens of this group.
MrgX1 ag: agonists of human MrgX1 receptor, primary screen, HEK293 cells, Fluo-4 calcium flux. B-score at 10 µM. actives 0.44% (n = 310,000). Mas-related G-protein coupled receptor member X1 (Homo sapiens), Q96LB2. Fluo-4 calcium fluorescence, agonist mode; active compounds read high;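 active = calcium response B-score plate-corrected fluorescence ratio at least 3 library SD, with starting fluorescence B-score inside 5 SD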
Target sequence (Q96LB2 whole entry, looked up): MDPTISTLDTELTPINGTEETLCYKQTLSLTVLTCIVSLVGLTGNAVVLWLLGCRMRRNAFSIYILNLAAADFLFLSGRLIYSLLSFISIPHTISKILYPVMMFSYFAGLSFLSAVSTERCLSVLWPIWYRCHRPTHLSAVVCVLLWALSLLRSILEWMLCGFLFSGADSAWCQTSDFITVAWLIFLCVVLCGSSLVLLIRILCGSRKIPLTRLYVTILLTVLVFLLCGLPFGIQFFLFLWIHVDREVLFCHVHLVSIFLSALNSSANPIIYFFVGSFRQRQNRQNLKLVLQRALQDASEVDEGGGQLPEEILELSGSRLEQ
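Test system: Stable human MrgX1 HEK293 cell line | Schedule: Overnight plating before 1 h dye loading | Read-out basis: Baseline-normalised fluorescence change ratio, B-scored | Detection: Kinetic calcium dye fluorescence, Fluo-4 NW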
RGS4 pot: RGS4 potentiators or activators, primary screen, cell-based, HEK293 M3R inducible RGS4, calcium flux. carbachol calcium flux Fluo4; active compounds read low. B-score at 10 µM. actives 0.92% (n = 310,000). AID 463111, 2010;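 active = B-score of the integrated calcium signal more than 4 SD below the library mean, with starting fluorescence not abnormally high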;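 note: negative B-score means reduced calcium response which marks RGS4 activation or potentiation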
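Detection: kinetic calcium fluorescence imaging with Fluo4-AM dye, 2 µM / Material: HEK293 cells with stable M3R and inducible RGS4 / Schedule: recording 10 s baseline at 1 Hz, 100 s post-agonist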
MrgX1 PAM: positive allosteric modulators of MrgX1, primary screen, HEK293 cells, Fluo-4 calcium flux; Mas-related G-protein coupled receptor member X1 (Homo sapiens), Q96LB2; FDSS; active compounds read high; B-score at 10 µM; actives 0.63% (n = 310,000);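 active = plate-corrected calcium response at least 3 library SD above typical, normal starting fluorescence, not activating the receptor alone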;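 note: compound read alongside a low EC10 to EC30 dose of BAM8-22 agonist; peak minus trough fluorescence over baseline measured at the second addition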
RGS4 block: RGS4 inhibitors, primary screen, cell-based, HEK293 M3R inducible RGS4, calcium flux. B-score at 10 µM. AID 463165, 2010. Fluo-4 calcium flux; active compounds read high; triggered by carbachol at its EC20. Regulator of G-protein signaling 4 (Homo sapiens), P49798. actives 0.45% (n = 310,000);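 active = B-score, a plate-corrected calcium signal, over three deviations above library mean, with baseline fluorescence within five deviations of library mean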;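 note: RGS4 expression induced by doxycycline in cells with stable M3 receptor; B-score is computed from the integrated fluorescence ratio over baseline after carbachol; higher B-score means a larger calcium signal and so more RGS4 inhibition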
Target sequence (P49798 whole entry, looked up): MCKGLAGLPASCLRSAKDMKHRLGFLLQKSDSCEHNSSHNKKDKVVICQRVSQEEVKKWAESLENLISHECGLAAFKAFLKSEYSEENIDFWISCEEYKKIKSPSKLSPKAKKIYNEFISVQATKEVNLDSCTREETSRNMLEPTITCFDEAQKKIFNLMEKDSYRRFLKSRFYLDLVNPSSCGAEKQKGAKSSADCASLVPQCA
MrgX1 antagonist: antagonists of human MrgX1 receptor, primary screen, HEK293 cells, Fluo-4 calcium flux. Mas-related G-protein coupled receptor member X1 (Homo sapiens), Q96LB2. BAM8-22 antagonism; active compounds read low. B-score at 10 µM. actives 1.3% (n = 310,000);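 active = calcium-response B-score plate-corrected more than 3 library SD below zero, starting fluorescence within 5 deviations, no agonist response on first addition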;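 note: peak minus trough fluorescence over baseline after final BAM8-22 challenge near maximal dose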
MrgX1 allo conf: MrgX1 positive allosteric modulators, duplicate retest, confirmation, HEK293 cells, Fluo-4 calcium flux; shares compounds with MrgX1 PAM; Fluo-4 calcium fluorescence, FDSS; activation (ratio percentage), % at 10 µM; actives 13% (n = 1,200); AID 602413, 2012;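 active = ratio at least 3 SD above the weak peptide control, stable starting fluorescence, no direct agonism earlier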;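 note: compound followed by low BAM8-22 agonist challenge near EC20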
MrgX1 antag conf: MrgX1 receptor antagonists, duplicate retest, confirmation, HEK293 cells, Fluo-4 calcium flux | actives 19% (n = 2,300) | remaining BAM8-22 calcium response % of control (active compounds read low), % at 10 µM | BAM8-22 calcium flux; active compounds read low | shares compounds with MrgX1 antagonist;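 active = remaining agonist calcium response no higher than 100% minus 3 SD of agonist-only control wells, with starting fluorescence near control levels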;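 note: agonist BAM8-22 given at a near maximal EC90 to ECmax level; peak minus minimum fluorescence divided by baseline after agonist addition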
HEK293 Ca flux: nonspecific calcium signal in parental HEK293, confirmation, counter-screen for MrgX1 antagonist project, parental HEK293 cells, Fluo-4 calcium flux; shares compounds with MrgX1 antagonist; Fluo-4 calcium fluorescence, FDSS; fluorescence ratio F(max-min)/F0 at 10 µM; actives 2% (n = 4,000);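 active = duplicate-averaged calcium fluorescence ratio at least three times the standard deviation of buffer wells, a nonspecific response in parental cells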
HEK293 Ca counter: calcium response in parental HEK293 cells, primary screen, counter-screen for MrgX1 allosteric activator project, cell-based, Fluo-4 calcium flux, duplicate. shares compounds with MrgX1 antagonist. Fluo-4 fluorescence ratio; active compounds read high. fluorescence ratio F(max-min)/F0 at 10 µM. actives 0.4% (n = 4,000);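 active = calcium fluorescence ratio, averaged over duplicates, at least 3 SD of the buffer-well ratio, meaning a nonspecific response in receptor-free cells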;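 note: untransfected parental HEK293 lacking MrgX1 used as counterscreen for MrgX1 allosteric activators; fluorescence change taken during the second addition on a kinetic imager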
HEK293 Ca cntr2: calcium response in parental HEK293 cells, primary screen, counter-screen for MrgX1 agonist project, cell-based, Fluo-4 calcium flux, duplicate, agonist mode | shares compounds with MrgX1 antagonist | AID 624115, 2012 | Fluo-4 calcium fluorescence (FDSS); active compounds read high | fluorescence ratio F(max-min)/F0 at 10 µM | actives 8.7% (n = 4,000);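 active = calcium fluorescence ratio at least three times the spread of buffer wells, meaning a non-specific response in parental cells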
Of the large screens only hits and unclear results are named; the others gave an inactive call (follow-up assays come after a bar, where shown).

CC(C)[C@@H](COc1ccccc1)N1CCN(Cc2ccccc2)CCC1=O	MrgX1 PAM 14.2 | MrgX1 allo conf inactive | HEK293 Ca flux inactive | HEK293 Ca counter inactive | HEK293 Ca cntr2 inactive
COc1cc2c(cc1OC)-c1cc(Nc3cccc(F)c3)nc(=O)n1CC2	none (no result: MrgX1 ag, MrgX1 PAM, MrgX1 antagonist)
COC(=O)c1ccccc1NC(=O)CN(CCc1ccccc1)S(C)(=O)=O	MrgX1 PAM 9.5 | MrgX1 allo conf inactive | HEK293 Ca flux inactive | HEK293 Ca counter inactive | HEK293 Ca cntr2 inactive
Cc1ccc(NC(=O)CSc2nnc(C3CC3)n2N)cc1S(=O)(=O)N1CCOCC1	MrgX1 PAM 7.9 | MrgX1 allo conf inactive | HEK293 Ca flux inactive | HEK293 Ca counter inactive | HEK293 Ca cntr2 inactive
O=S(=O)(NCC1CCN(c2ccc(S(=O)(=O)N3CCOCC3)cc2)CC1)c1ccc(F)cc1	none
COc1cccc(/C=C/C(=O)OCC(=O)NC(=O)NC2CCCCC2)c1	none
COc1ccccc1C(=O)OCC(=O)Nc1ccccc1OC(F)F	MrgX1 PAM 7.35 | MrgX1 allo conf inactive | HEK293 Ca flux inactive | HEK293 Ca counter inactive | HEK293 Ca cntr2 inactive
O=C(CCn1c(=S)oc2ccccc21)NC1CCCCCC1	MrgX1 PAM 7 | MrgX1 allo conf inactive | HEK293 Ca flux inactive | HEK293 Ca counter inactive | HEK293 Ca cntr2 inactive
C=C[C@@]1(C)CC(=O)[C@]2(O)[C@@]3(C)[C@@H](O)CCC(C)(C)[C@@H]3[C@H](OC(C)=O)[C@H](O)[C@@]2(C)O1	MrgX1 PAM 7.7 | MrgX1 allo conf inactive | HEK293 Ca flux inactive | HEK293 Ca counter inactive | HEK293 Ca cntr2 inactive
COc1ccccc1NC(=O)c1ccc(NS(=O)(=O)c2ccc(F)c(F)c2F)cc1	MrgX1 PAM 35.8 | MrgX1 allo conf 28.0% | HEK293 Ca flux inactive | HEK293 Ca counter inactive | HEK293 Ca cntr2 inactive
CCOc1ccc(NC(=O)CC2C(=O)NCCN2C(=O)Nc2ccccc2)cc1 (stereo not given)	none
CCc1cc2c(N3CCCCC3)ncnc2s1	MrgX1 PAM 11 | MrgX1 allo conf inactive | HEK293 Ca flux inactive | HEK293 Ca counter inactive | HEK293 Ca cntr2 inactive
Cc1cc(=O)[nH]c(N2CCN(Cc3ccccc3)CC2)n1	none
CSc1ncccc1C(=O)NC1CCN(Cc2ccccc2)CC1	none
COC(=O)c1c(-c2ccc(F)cc2)csc1NC(=O)c1ccco1	MrgX1 PAM 22 | MrgX1 allo conf 22% | HEK293 Ca flux inactive | HEK293 Ca counter inactive | HEK293 Ca cntr2 inactive
Cc1c(C)n(CC(O)CN2C(=O)c3ccccc3S2(=O)=O)c2ccccc12 (stereo not given)	MrgX1 PAM 10 | MrgX1 allo conf inactive | HEK293 Ca flux inactive | HEK293 Ca counter inactive | HEK293 Ca cntr2 inactive
O=C(Nc1cc(F)c(Br)cc1F)c1ccc(Cl)cc1	MrgX1 PAM 21 | MrgX1 allo conf 10% | HEK293 Ca flux inactive | HEK293 Ca counter inactive | HEK293 Ca cntr2 inactive
N#Cc1ccsc1NC(=O)C1CCN(S(=O)(=O)c2cccs2)CC1	none
CC(C)(C)C(=O)CNS(=O)(=O)c1ccc(S(=O)(=O)NC2CC2)cc1	none
